By Kd is commonly meant the concentration at which binding is half-saturated. Lower therefore signals tighter binding.

In experiment [1] the target is T1, hArc-NL (residues 207–277) (Homo sapiens, UniProt Q7LC44).
T1 sequence (Q7LC44 207-277): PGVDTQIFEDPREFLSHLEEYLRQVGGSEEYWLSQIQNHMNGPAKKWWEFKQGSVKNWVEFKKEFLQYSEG
The experiment is described as follows: ITC analysis of peptide binding to hArc-NL. The note with it: 20 mM Tris-HCl pH 7.4, 150 mM NaCl, +25 °C, one-site binding model. Put shortly:
(§1)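 Human Arc constructs carried a cleavable His-MBP tag and were expressed in E. coli BL21 with IPTG induction at +30 °C. They were purified by Ni-NTA and size-exclusion chromatography, and TEV cleavage left an N-terminal GAMG. Peptides were N-acetylated and C-amidated. Peptide (2.5–5.0 mM) was titrated into the cell containing protein (0.25–0.5 mM).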

For experiment [2], the target named is T2, hArc-CT (residues 206–396, containing both lobes) (Homo sapiens, UniProt Q7LC44).
T2 sequence (Q7LC44 206-396): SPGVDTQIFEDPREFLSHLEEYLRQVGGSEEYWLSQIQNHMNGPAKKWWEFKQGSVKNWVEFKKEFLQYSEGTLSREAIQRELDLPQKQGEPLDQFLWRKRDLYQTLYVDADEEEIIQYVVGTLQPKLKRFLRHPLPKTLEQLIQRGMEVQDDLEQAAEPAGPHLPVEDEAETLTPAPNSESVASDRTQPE
Briefly: ITC analysis of peptide binding to hArc-CT. Particulars: 20 mM Tris-HCl pH 7.4, 150 mM NaCl, +25 °C, one-site binding model. The procedure, abridged: as §1
For orientation: ITC needs no label: the signal is the heat of the interaction.

The target in experiment [3] is T3, human Arc C-terminal domain (hArc-CT, residues 206–396, containing both lobes) (human, UniProt Q7LC44 206-396).
T3 sequence: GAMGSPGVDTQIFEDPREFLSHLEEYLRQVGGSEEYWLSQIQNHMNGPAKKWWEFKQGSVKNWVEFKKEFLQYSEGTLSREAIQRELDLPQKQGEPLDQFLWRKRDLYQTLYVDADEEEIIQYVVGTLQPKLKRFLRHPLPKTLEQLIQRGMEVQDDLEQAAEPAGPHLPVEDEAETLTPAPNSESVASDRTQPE
Briefly: ITC.

For experiment [4], the target named is T4, human Arc N-lobe (hArc-NL, residues 207–277) (human, UniProt Q7LC44 207-277).
T4 sequence: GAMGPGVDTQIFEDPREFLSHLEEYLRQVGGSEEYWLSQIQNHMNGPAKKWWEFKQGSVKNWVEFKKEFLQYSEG
The experiment is described as follows: ITC.

Square brackets hold non-standard residues; d marks the D form. pS = N[C@@H](COP(=O)(O)O)C(=O)O

On to Ac-TSPKFRSR-NH2 [GKAP-R4], for which, in experiment [1], the “-TΔS” value is reported as “+6.6 kcal/mol/°” and the ΔH was -10.9 ± 0.4 kcal/mol. In experiment [2], the “-TΔS” value is on record as “+2.5 kcal/mol/°” and the ΔH is -6.8 ± 0.1 kcal/mol.
For Ac-MPGCFRMR-NH2 [GKAP-R5], in experiment [1], the “-TΔS” value is “+4.7 kcal/mol/°” and the ΔH was -8.2 ± 0.3 kcal/mol.
For the molecule “Ac-RIPSYRYRYQRRSRSSSRSTE-NH2 [pStg(long)]”, in experiment [2], the “-TΔS” value is “+14.0 kcal/mol/°” and the ΔH is -20.2 ± 0.2 kcal/mol.
On to “Ac-TSPKFRSRNESYMRAMST-NH2 [GKAP-R4(long)]”, for which, in experiment [1], the “-TΔS” value is given as “+3.1 kcal/mol/°” and the ΔH is -7.2 ± 0.2 kcal/mol. In experiment [2], the “-TΔS” value is listed as “+2.2 kcal/mol/°” and the ΔH is -6.8 ± 0.2 kcal/mol.
Turning to Ac-RIPSYRYR-NH2 [pStg(wt)], in experiment [1], the “-TΔS” value is on record as “+7.0 kcal/mol/°” and the ΔH was -13.1 ± 0.1 kcal/mol. In experiment [2], the “-TΔS” value is “+6.4 kcal/mol/°” and the ΔH is -12.0 ± 0.2 kcal/mol.

B1: stargazin peptide pStg(wt) (peptide)
peptide: Ac-RIPSYRYR-NH2
As for B1, the Kd in experiment [3] came out at 80 ± 4 µM; in experiment [4], 33.6 ± 1.1 µM. Besides, the values for the dH in experiment [3] and in experiment [4] were -12 ± 0.2 kcal/mol and -13.1 ± 0.1 kcal/mol, respectively.

B2: long GKAP repeat 4 peptide (peptide)
peptide: Ac-TSPKFRSRNESYMRAMST-NH2
In experiment [3], B2 yielded an equilibrium dissociation constant (Kd) of 391 ± 18 µM and a dH of -6.8 ± 0.2 kcal/mol. In experiment [4], this molecule returned a Kd of 426 ± 12 µM and a dH of -7.2 ± 0.2 kcal/mol.

B3: GKAP repeat 5 peptide (peptide)
peptide: Ac-MPGCFRMR-NH2
In experiment [4], B3 returned a Kd of 2390 ± 314 µM and a dH of -8.2 ± 0.3 kcal/mol.

B4: GKAP repeat 4 peptide (peptide)
peptide: Ac-TSPKFRSR-NH2
As to B4, the results for the dissociation constant Kd in experiment [3] and in experiment [4] were 763 ± 10 µM and 714 ± 19 µM, respectively. Moreover, the dH in experiment [3] is -6.8 ± 0.1 kcal/mol; in experiment [4], -10.9 ± 0.4 kcal/mol.

B5: phosphorylated stargazin peptide pStg(phos) (peptide)
peptide: Ac-RIP[pS]YRYR-NH2
SMILES: CC[C@H](C)[C@H](NC(=O)[C@H](CCCNC(=N)N)NC(C)=O)C(=O)N1CCC[C@H]1C(=O)N[C@@H](COP(=O)(O)O)C(=O)N[C@@H](Cc1ccc(O)cc1)C(=O)N[C@@H](CCCNC(=N)N)C(=O)N[C@@H](Cc1ccc(O)cc1)C(=O)N[C@@H](CCCNC(=N)N)C(N)=O
Take B5: the dH in experiment [4] is -66.5 ± 0.6 kcal/mol.

B6: long stargazin peptide pStg(long) (peptide)
peptide: Ac-RIPSYRYRYQRRSRSSSRSTE-NH2
With B6, in experiment [3], the affinity, expressed as Kd, was 26.4 ± 1.2 µM and the dH was -20.2 ± 0.2 kcal/mol.

(Values after article PMC7941041 (Biochemistry and Biophysics Reports, 2021).)
